Measured values published in ChEMBL document CHEMBL2169850, “3,6-bis(3-alkylguanidino)acridines as DNA-intercalating antitumor agents” (Eur J Med Chem, 2012).
The source made the active and inactive calls. The rule behind the calls is not given here.

Legend:
HL-60 [1] = assay: Induction of apoptosis in human HL60 cells at 5 to 25 uM incubated for 48 hrs by AnnexinV/propidium iodide staining method; assay type: functional, cell-based
How it was run: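 HL-60 cells (1.5 × 10^5) were treated at 5–25 µM for 24, 48 or 72 h and harvested. They were stained with Annexin V-FITC for 10 min in HEPES/CaCl2/NaCl binding buffer, washed, briefly stained with PI (1 mg/mL) and analysed by flow cytometry for apoptosis and necrosis. Mean ± SD, n ≥ 3.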

HL-60 [2] = assay: Cell cycle arrest in human HL60 cells assessed as accumulation at S phase at 25 uM incubated for 48 hrs by flow cytometry (reference value: 45.29 +/- 1.23%); assay type: functional
HL-60 [3] = assay: Drug uptake in human HL60 cells with necrotic morphology at 50 uM incubated for 18 hrs by fluorescence microscopy; assay type: ADME, cell-based; conditions: hl-60, 18 h
How it was run: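 HL-60 cells were treated with 50 µM compound for 18 h, washed with PBS, resuspended in HBSS and mounted as native slides. Cells were imaged by inverted fluorescence microscopy at 40×, with excitation 360/40 and emission 470/40. The fluorescence channel was merged with brightfield images.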

HL-60 [4] = assay: Cell cycle arrest in human HL60 cells assessed as accumulation at G2/M phase at 5 uM incubated for 72 hrs by flow cytometry (reference value: 12.68 +/- 3.21%); assay type: functional
HL-60 [5] = assay: Cell cycle arrest in human HL60 cells assessed as accumulation at G2/M phase at 15 uM incubated for 72 hrs by flow cytometry (reference value: 12.68 +/- 3.21%); assay type: functional
HL-60 [6] = assay: Antiproliferative activity against human HL60 cells assessed as cell number at 25 uM incubated for 48 hrs by Coulter counting method; assay type: functional
How it was run: (§1)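 HL-60 cells in RPMI with 10% heat-inactivated FCS, antibiotics and amphotericin, 37 °C, 5% CO2, seeded in 60 mm dishes. Compound added at 5, 15 or 25 µM for 24, 48 or 72 h. Absolute cell counts taken by Coulter counter and expressed as percentage of untreated control. Mean ± SD of at least three independent experiments; one-way ANOVA with Tukey test, p < 0.05.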

HL-60 [7] = assay: Cell cycle arrest in human HL60 cells assessed as accumulation at G1 phase at 25 uM incubated for 24 hrs by flow cytometry (reference value: 35.96 +/- 1.63%); assay type: functional
[8] = target: T1, DNA topoisomerase 1 (Homo sapiens) (UniProt P11387); assay: Inhibition of human topoisomerase 1 assessed as reduction in pBR322 DNA relaxation of relaxation at 60 uM by DNA unwinding assay
T1 sequence (whole entry): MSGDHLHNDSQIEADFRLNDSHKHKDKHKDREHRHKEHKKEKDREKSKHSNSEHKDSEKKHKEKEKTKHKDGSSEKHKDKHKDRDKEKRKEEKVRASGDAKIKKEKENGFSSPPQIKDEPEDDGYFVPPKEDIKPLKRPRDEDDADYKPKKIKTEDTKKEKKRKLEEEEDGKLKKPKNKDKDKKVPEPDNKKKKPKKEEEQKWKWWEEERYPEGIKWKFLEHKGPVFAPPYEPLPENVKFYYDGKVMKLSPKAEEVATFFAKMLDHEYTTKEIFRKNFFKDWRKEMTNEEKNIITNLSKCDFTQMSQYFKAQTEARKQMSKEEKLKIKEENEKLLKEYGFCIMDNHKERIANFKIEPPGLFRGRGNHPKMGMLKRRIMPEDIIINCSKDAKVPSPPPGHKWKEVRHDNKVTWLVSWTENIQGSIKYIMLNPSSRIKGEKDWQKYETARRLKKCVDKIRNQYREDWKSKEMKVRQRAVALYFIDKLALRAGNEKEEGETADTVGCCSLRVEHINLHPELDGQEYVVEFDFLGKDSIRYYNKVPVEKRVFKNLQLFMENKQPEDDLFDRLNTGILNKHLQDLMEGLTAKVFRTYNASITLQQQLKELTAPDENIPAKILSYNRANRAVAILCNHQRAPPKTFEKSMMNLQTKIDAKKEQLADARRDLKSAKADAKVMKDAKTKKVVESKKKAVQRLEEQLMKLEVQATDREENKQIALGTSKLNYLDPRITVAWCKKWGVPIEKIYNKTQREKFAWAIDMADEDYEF

HL-60 [9] = assay: Antiproliferative activity against human HL60 cells assessed as cell number at 5 uM incubated for 48 hrs by Coulter counting method; assay type: functional; how it was run: as §1
HL-60 [10] = assay: Cell cycle arrest in human HL60 cells assessed as accumulation at G1 phase at 5 uM incubated for 24 hrs by flow cytometry (reference value: 35.96 +/- 1.63%); assay type: functional
HL-60 [11] = assay: Induction of mitochondrial membrane dissipation in human HL60 cells at 5 to 25 uM incubated for 24 to 72 hrs by FACS assay; assay type: functional
How it was run: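 HL-60 cells (5 × 10^5) were treated 24, 48 or 72 h, washed in HBSS and loaded with TMRE for 20 min at 37 °C in the dark. TMRE fluorescence in FL2 was read by flow cytometry, with 1 × 10^4 gated cells per sample. Result is the percentage of cells with decreased fluorescence (dissipated MMP). Mean ± SD, n ≥ 3.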

Nucleic Acid [12] = assay: Binding affinity to calf thymus DNA at 11 to 58 uM by LD spectroscopy; assay type: nucleic-acid assay; conditions: Bos taurus
How it was run: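 Flow LD spectra were recorded in a Couette cell (1 mm path) from 210 to 550 nm at 25 °C in 10 mM Tris. ctDNA was modified by compound at 11–58 × 10^-6 M.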

HL-60 [13] = assay: Cell cycle arrest in human HL60 cells assessed as accumulation at G1 phase at 5 uM incubated for 72 hrs by flow cytometry (reference value: 47.02 +/- 6.19%); assay type: functional
HL-60 [14] = assay: Antiproliferative activity against human HL60 cells assessed as cell number at 25 uM incubated for 72 hrs by Coulter counting method; assay type: functional; how it was run: as §1
HL-60 [15] = assay: Cell cycle arrest in human HL60 cells assessed as accumulation at G1 phase at 15 uM incubated for 48 hrs by flow cytometry (reference value: 38.29 +/- 0.22%); assay type: functional
HL-60 [16] = assay: Induction of necrosis in human HL60 cells at 5 to 25 uM incubated for 48 hrs by AnnexinV/propidium iodide staining method; assay type: functional, cell-based
How it was run: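 HL-60 cells (1.5 × 10^5) were exposed to compound, then stained 10 min with Annexin V-FITC in HEPES/CaCl2/NaCl binding buffer. Cells were washed, briefly stained with propidium iodide and analysed by flow cytometry for apoptotic and necrotic fractions. Mean ± SD of at least three independent experiments.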

Nucleic Acid [17] = assay: Binding affinity to calf thymus DNA by spectrofluorimetric titration assay; assay type: nucleic-acid assay; conditions: Bos taurus
How it was run: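 Fluorescence titration at 25 °C in 0.01 M Tris, pH 7.4. Compound (9.58 × 10^-6 M) was titrated with ctDNA from 0 to 2.57 × 10^-4 M bp, excited at 384 nm, and emission recorded from 400 to 600 nm. K and n were obtained from McGhee–von Hippel fits of Scatchard data.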

HL-60 [18] = assay: Antiproliferative activity against human HL60 cells assessed as cell number at 15 uM incubated for 24 hrs by Coulter counting method; assay type: functional; how it was run: as §1
HL-60 [19] = assay: Cell cycle arrest in human HL60 cells assessed as accumulation at G1 phase at 15 uM incubated for 24 hrs by flow cytometry (reference value: 35.96 +/- 1.63%); assay type: functional

| Structure (SMILES) | Activity (HL-60 [1]) | Activity (HL-60 [2]) | Drug uptake (HL-60 [3]) | Activity (HL-60 [4]) | Activity (HL-60 [5]) | Activity (HL-60 [6]) | Activity (HL-60 [7]) | Topoisomerase 1 inhibition (active/inactive) [8] | Activity (HL-60 [9]) | Activity (HL-60 [10]) | Activity (HL-60 [11]) | Activity (Nucleic Acid [12]) | Activity (HL-60 [13]) | Activity (HL-60 [14]) | Activity (HL-60 [15]) | Activity (HL-60 [16]) | K (Nucleic Acid [17]) | Activity (HL-60 [18]) | Activity (HL-60 [19]) |
| --- | --- | --- | --- | --- | --- | --- | --- | --- | --- | --- | --- | --- | --- | --- | --- | --- | --- | --- | --- |
| CCCCCCNC(=N)Nc1ccc2cc3ccc(NC(=N)NCCCCCC)cc3nc2c1.Cl.Cl.O | Active | 27.77% | Active | 7.47% | 5.85% | 40.67% | 51.52% | Active | 72.18% | 36.31% | 70% | Active | 48.93% | 20.46% | 64.37% | Active | 1.25 ×10⁵ /M | 74.49% | 41.77% |
| CCNC(=N)Nc1ccc2cc3ccc(NC(=N)NCC)cc3nc2c1.Cl.Cl.O | inactive | inactive | Active | inactive | inactive | 86.85% | inactive | Active | 78.56% | inactive | inactive | Active | inactive | 94.84% | inactive | inactive | 5.26 ×10⁵ /M | 78.95% | inactive |
